Most compounds without a hit are left out; they make up all but 11% or so of the library.
G6PDH counter: L. mesenteroides G6PDH inhibitors, counter-screen for G6PDH-coupled screening assays, biochemical, Leuconostoc mesenteroides enzyme; Purified L. mesenteroides G6PDH, diaphorase/resazurin coupled fluorescence, 45 min; glucose-6-phosphate dehydrogenase [Leuconostoc mesenteroides]; inhibition, % at 5 µM; AID 1020, 2008; actives 0.12% (n = 200,000)
WT yeast gro inh: growth inhibition of WT strain, primary screen, mitochondrial fusion inhibitor project, WT and mutant strains, chemical genetic. mitochondrial fusion phenotypic screen. inhibition, % at 10 µM. actives 2.1% (n = 190,000). AID 1362, 2008; in the data active = inhibition above about 58%; tested in S. cerevisiae
Diaphorase act: compounds boosting diaphorase resazurin reduction – biochemical, uHTS, resorufin fluorescence, counter-screen for diaphorase-coupled primary assays, primary screen; AID 1229, 2008; activation factor at 20 µM; actives 0.005% (n = 190,000); Diaphorase/resazurin coupled assay, 16 min; active compounds read high; 1 = vehicle wells, 0 = NADH-free wells;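 active = diaphorase activity raised at least twofold by the compound at 20 µM; inactive = activation factor below 2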
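test system = bacterial diaphorase enzyme (C. kluyveri) | quantity = enzyme 0.07 U/mL final | reagent = NADH substrate 0.114 mM plus resazurin dye 0.1 mM, final | incubation = 16 min enzyme reaction, ambient temperature | buffer or medium = HEPES pH 7.4 buffer with MgCl2 and Tween 20 | signal = fluorescence of resorufin, 544 nm excitation, 590 nm emission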
Diaphorase inh: diaphorase inhibitors and chemical oxidizers, primary screen, counter-screen for diaphorase-coupled primary assays, biochemical, uHTS, resorufin fluorescence; diaphorase resazurin-to-resorufin fluorescence, NADH, 16 min; bacterial (C. kluyveri) enzyme, not human; inhibition, % at 20 µM; actives 0.69% (n = 190,000);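 active = primary screen inhibition at 20 µM above a set limit, cut at about 50% in these data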;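 also: plate controls were DMSO with full reaction for no effect and wells lacking NADH for full effect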
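System: Bacterial diaphorase enzyme (C. kluyveri) | Incubation: 16-min room-temperature incubation before reading | Benchmarks: No-NADH positive control and DMSO neutral control | Measured by: Resorufin fluorescence 544/590 nm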
Lmaj promast: Leishmania major promastigote growth inhibition, primary screen. Leishmania major promastigotes, resazurin fluorescence viability. inhibition, % at 10 µM. actives 9% (n = 200,000);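 also: promastigotes grown with compound for 44 hours at 28 °C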
Starred values were filed as active, the others as inactive. Rule as the data show it, unless noted: active = inhibition above about 50%; inactive = the rest.

SMILES | G6PDH counter | WT yeast gro inh | Diaphorase act | Diaphorase inh | Lmaj promast
O=C(NC1CCCC1)C(c1ccccc1)N(Cc1ccc2c(c1)OCO2)C(=O)Cc1cccs1 (centres undefined) | 0.4 | 5.6 | 0.8 | 18.2 | 82.1*
O=C(c1ccc(Cl)c(S(=O)(=O)N2CCCCCC2)c1)N1CCN(c2ccccc2O)CC1 | 3.4 | -2.4 | 0.7 | 33.4 | 29.7
O=C(CCS(=O)(=O)c1ccccc1)Nc1cccc2c1C(=O)NC2=O | 14.3 | 6.3 | 1 | 2.7 | -1.0
COc1ccc(CSCC(=O)N/N=C/c2ccc(OCC(=O)N3CCCCC3)cc2)cc1 | -0.6 | 0.1 | 0.8 | 19.4 | -4.3
O=C(CCC1CCCN(C2C3CC4CC(C3)CC2C4)C1)NCc1ccc(F)c(F)c1 (centres undefined) | 11.7 | 19.3 | 0.8 | 16.7 | 56.1*
Cc1ccccc1C(=O)Nc1nnc(-c2ccncc2)o1 | 2.5 | -0.1 | 0.9 | 7.1 | -5.5
CCC(CC)=NNc1cccc([N+](=O)[O-])c1 | 7.4 | 17.5 | 0.9 | 12.6 | -6.0
COc1ccc(NC(=O)CC2C(=O)N(Cc3ccccc3)C(=S)N2CCN2CCOCC2)cc1 (centres undefined) | -3.7 | 8.9 | 0.9 | 7.1 | 97.6*
COc1cccc2sc(Nc3nnc(-c4ccccc4Cl)o3)nc12 | -83.0 | 8.6 | 1 | 4.1 | 97.4*
O=C(c1ccc2ccccc2c1)N1CCN(c2ccc(C(F)(F)F)cn2)CC1 | 3.8 | 18.7 | 0.8 | 15.7 | 98.1*
COc1ccc(N2CCc3c(C)nc4c(OC)cc(OC)cc4c32)cc1 | 8.4 | 14.0 | 0.8 | 15.4 | 100.0*
CSc1ncccc1C(=O)N1CCCC(CCC(=O)NCc2ccc(F)c(F)c2)C1 (centres undefined) | 14.0 | 5.0 | 0.8 | 20.5 | -1.4
c1ccc2c(c1)CCN(c1nc(CN3CCOCC3)nc3sc4c(c13)CCCC4)C2 | -3.8 | 45.6 | 0.7 | 29.4 | 19.2
COc1ccc(C(=O)/C=C/c2ccc(OC)c(CN3CCOCC3)c2)cc1 | 11.3 | -8.7 | 1 | -0.1 | 86.0*
Fc1ccc(-n2cc(CNCCc3cccnc3)c(-c3ccccc3Cl)n2)cc1 | 20.6 | -8.1 | 1 | 4.5 | 57.2*
O=C(Nc1cccc2ccccc12)c1ccc([N+](=O)[O-])s1 | 9.0 | 7.7 | 0.9 | 6.4 | 100.3*
O=C(Cn1cnc2c(oc3ccccc32)c1=O)NCC1CCCO1 (centres undefined) | 2.1 | 2.7 | 0.9 | 7.8 | -4.5
CSc1ccc(Cl)c(C(=O)NCCOc2cc(C(C)C)ccc2C)c1 | 10.3 | 67.0* | 0.8 | 19.1 | 0.7
CC(C(=O)Nc1ccc(F)c(F)c1F)N(C)CC(=O)Nc1ccccc1Br (centres undefined) | -8.8 | -8.7 | 0.9 | 8.3 | 11.7
COc1cccc(OCc2nnc(SCC(=O)NCc3ccco3)n2C)c1 | 0.8 | -7.6 | 1 | 0.7 | -2.5
Cc1cc2nc(-c3ccc(SCC(=O)NC(C)C)nc3)[nH]c2cc1C | 5.0 | 14.6 | 0.9 | 6.7 | 48.6
N#Cc1sc2nc3c(c(-c4ccco4)c2c1N)CCCC3 | 8.1 | -2.5 | 0.5 | 51.7* | 11.1
Nc1ncnc2nc(SCCOc3ccc(Cl)cc3)[nH]c12 | 5.0 | 9.0 | 0.9 | 12.7 | 55.3*
Cn1cccc1C(=O)Nc1nc(-c2ccccn2)cs1 | 25.6 | -1.5 | 0.8 | 20.2 | 100.1*
CN1CCN(C(=O)/C(=C/c2ccccc2)c2ccccc2)CC1 | 9.9 | -15.3 | 0.9 | 13.6 | 0.1
SMILES | G6PDH counter | WT yeast gro inh | Diaphorase act | Diaphorase inh | Lmaj promast
CC(Sc1nnc2ccccn12)C(=O)Nc1ccc2c(c1)OCO2 (centres undefined) | 0.3 | 1.0 | 1 | -2.0 | 5.9
CC(C)n1c(NCCO)nc2ccccc21 | 17.2 | -7.1 | 0.9 | 14.1 | 6.5
CCOC(=O)C1(Cc2ccccc2)CCCN(C2CCN(C(C)=O)CC2)C1 (centres undefined) | 18.6 | -7.7 | 1 | 4.0 | 79.3*
COc1cccc2sc(Nc3nc(-c4cc5ccccc5oc4=O)cs3)nc12 | -62.4 | -1.8 | 0.7 | 25.9 | 6.0
Cc1ccc(-c2cc(C(F)F)n3ncc(C(=O)N4CCN(c5cccc(C)c5C)CC4)c3n2)cc1 | 0.8 | -3.4 | 0.8 | 17.7 | 57.5*
O=C1CC(C(=O)Nc2cccc3ccccc23)C2(CCCC2)O1 (centres undefined) | 7.6 | 1.4 | 0.8 | 18.2 | -5.5
CCC(c1nnnn1C1CCCC1)N1CCN(Cc2ccccc2)CC1 (centres undefined) | 2.3 | -8.8 | 0.9 | 13.9 | 81.1*
CCCOc1ccc(/C=C/C(=O)NCc2ccccc2)cc1 | 13.8 | 13.7 | 0.9 | 9.2 | -1.1
CCN1CCN(CC(O)COC(c2ccccc2)c2ccccc2)CC1 (centres undefined) | 5.7 | -15.0 | 1 | -2.7 | 0.1
Cc1nn(Cc2ccccc2)c(C)c1NC(=O)CSc1nc2c(c(C(F)(F)F)n1)CCc1ccccc1-2 | -16.3 | -0.9 | 0.9 | 9.4 | 67.6*
O=C(CSc1ncccc1-c1nc2ccccc2[nH]1)Nc1ccc2c(c1)OCCO2 | -19.8 | 5.5 | 0.8 | 17.4 | 72.8*
O=C(c1ccccc1)c1ccc(OCCCN2CCCCC2)cc1 | 5.4 | -11.1 | 0.9 | 6.7 | 99.3*
CCOc1ccc(CCNC(=O)COC(=O)c2ccco2)cc1OCC | 1.1 | 2.5 | 0.8 | 17.3 | 55.9*
CCOc1cc(C2C3=C(CC(C)(C)CC3=O)Nc3n[nH]c(C)c32)ccc1O (centres undefined) | 5.8 | 18.6 | 1 | 3.3 | -5.6
Cc1ccc(C(C#N)c2ccc(C(=O)c3ccc(F)cc3)cc2)cc1 (centres undefined) | 10.2 | 36.4 | 0.9 | 7.2 | 54.4*
Cc1cc(SCC(=O)N/N=C/c2ccc(O)c(O)c2)c(C)cc1Br | 12.5 | 27.2 | 0.7 | 30.4 | 71.7*
CCOC(=O)C1(S(=O)(=O)c2ccc(Cl)cc2)CCN(Cc2ccc(Cl)cc2)CC1 | 3.4 | 71.5* | 0.7 | 25.4 | 35.4
CN1CC(c2ccccc2)C2(SC(=S)N(Cc3ccco3)C2=O)C12C(=O)Nc1ccccc12 (centres undefined) | 4.2 | 79.7* | 0.8 | 19.9 | 98.1*
O=C(NCCO)c1cc([N+](=O)[O-])cc2c1C=Cc1ccccc1O2 | 6.2 | -4.3 | 1 | -4.7 | 95.2*
COc1ccccc1/C=N/NC(=S)Nc1cccnc1 | 6.9 | 0.9 | 0.9 | 8.0 | -7.4
CN(C)CCCN(C(=O)CCc1ccccc1)c1nc2ccc(F)cc2s1 | -43.9 | 89.0* | 0.9 | 5.7 | 48.2
COc1ccc(/C=N/c2nc3ccccc3n2C)cc1OC | -1.3 | 1.8 | 0.9 | 14.6 | 7.8
O=C1/C(=C/c2cccnc2)SC(=S)N1C1CCS(=O)(=O)C1 (centres undefined) | 1.7 | -12.3 | 0.8 | 17.7 | 92.2*
N#Cc1c(N2CCCCC2)nc(N)c2c(N)nc3c(c12)CC(CCl)O3 (centres undefined) | 10.5 | -19.7 | 0.9 | 9.8 | 2.2
CCN1CCN(c2cc(C)c3cc(NC(=S)N4CCN(c5ccccc5)CC4)ccc3n2)CC1 | 0.8 | 8.1 | 1 | -0.9 | 99.8*
CCCC(=O)NCCc1nc2cc([N+](=O)[O-])ccc2n1C | 16.0 | -0.8 | 0.9 | 10.0 | 15.5

Source: PubChem BioAssay (several laboratories)
